M4 ag: CHRM4 agonism in calcium assay | CHO-K1 hM4/Gqi5, Fluo-8 calcium fluorescence; vehicle 0%, full acetylcholine response 100% | activation, % at 3 µM | actives 0.14% (n = 360,000) | AID 624127;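 active = activation above the run mean over all test wells plus 3 SD, cut at about 32% in these data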;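 also: peak over basal fluorescence ratio per well then scaled between controls; 0% = DMSO wells and 100% = acetylcholine at EC100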
M5 antag: blocks acetylcholine activation of human M5 receptor | P08912 | CHO-hM5 cells, Fluo-8 calcium fluorescence, ACh EC80 | inhibition, % at 3 µM | actives 0.59% (n = 360,000) | AID 624040;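 active = inhibition above a per-plate cutoff, the mean of that plate's test compounds plus 3 SD, cut at about 27% in these data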;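 also: 0% = acetylcholine EC80 with DMSO and 100% = DMSO without agonist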
Target sequence (P08912 whole entry, looked up): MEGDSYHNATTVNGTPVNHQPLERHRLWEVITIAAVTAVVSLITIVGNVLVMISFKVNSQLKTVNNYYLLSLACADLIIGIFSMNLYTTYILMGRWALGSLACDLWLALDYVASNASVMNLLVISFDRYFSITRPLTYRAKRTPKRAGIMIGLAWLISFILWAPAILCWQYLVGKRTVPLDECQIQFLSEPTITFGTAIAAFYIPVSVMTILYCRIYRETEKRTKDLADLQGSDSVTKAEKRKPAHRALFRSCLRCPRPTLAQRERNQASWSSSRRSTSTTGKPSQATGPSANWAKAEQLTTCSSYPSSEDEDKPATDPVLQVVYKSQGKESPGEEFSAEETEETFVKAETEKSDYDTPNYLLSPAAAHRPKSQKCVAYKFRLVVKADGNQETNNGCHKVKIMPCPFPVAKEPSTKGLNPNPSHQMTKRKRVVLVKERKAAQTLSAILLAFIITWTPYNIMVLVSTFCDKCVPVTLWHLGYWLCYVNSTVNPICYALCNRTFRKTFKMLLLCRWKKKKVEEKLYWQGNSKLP
CHRM4 antagonist: antagonists of human muscarinic M4 receptor (CHRM4); P08173; CHO-hM4 cells, ACh EC80, Fluo-8 calcium fluorescence; AID 624125; inhibition, % at 3 µM; actives 0.73% (n = 360,000);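 active = inhibition above its plate's cutoff, the mean inhibition of sample wells plus 3 SD, cut at about 27% in these data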;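 also: 0% = acetylcholine EC80 with DMSO and 100% = DMSO without agonist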
M5 PAM: positive allosteric modulators of human muscarinic M5 receptor; P08912; CHO-K1 hM5, Fluo-8 calcium, ACh EC20 PAM; 0% = ACh EC20, 100% = ACh EC100; actives 0.3% (n = 360,000); activation, % at 3 µM; AID 624038;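 active = activation above the run cutoff, the mean activation of all test compounds plus 3 SD, cut at about 18% in these data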
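Measured by: Fluo-8 calcium fluorescence; material: human M5 receptor in CHO-K1 cells; schedule: Post-acetylcholine fluorescence recording 140 s; benchmarks: low control EC20 acetylcholine (0%), high control EC100 acetylcholine (100%); read-out: Max/basal fluorescence ratio as % of EC20–EC100 ACh window; compound: single dose, 3 µM nominal final test concentration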
CHRM5 agonist: agonists of human muscarinic M5 receptor (CHRM5) | AID 624037 | CHO-K1 hM5 cells, Fluo-8 calcium fluorescence; 0% DMSO wells, 100% maximal acetylcholine response | activation, % at 3 µM | actives 0.19% (n = 360,000) | P08912;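 active = activation above the run's mean over test compounds plus 3 SD, cut at about 23% in these data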;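 also: signal is peak over basal fluorescence ratio across the kinetic read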
M4 PAM: CHRM4 positive allosteric modulation; CHO-K1 hM4/Gqi5, Fluo-8 calcium fluorescence, ACh EC20; 0% = ACh EC20, 100% = maximal ACh; activation, % at 3 µM; AID 624126; P08173; actives 0.4% (n = 360,000);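 active = activation above its plate's cutoff, the mean activation of sample wells plus 3 SD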
Starred values were filed as active, the others as inactive; ! = a repeat was not active. In the library only some 1.8% were active in any assay of this set; here they are far more common.

SMILES	M4 ag	M5 antag	CHRM4 antagonist	M5 PAM	CHRM5 agonist	M4 PAM
CN(C)C(CNC(=O)CNC(=O)Cc1cccc2ccccc12)c1ccccc1 (stereo unspecified)	1	10	-5	-1	-5	1
CCOC(=O)CSc1nnc(NC(=O)CCc2ccccc2)s1	1	-1	7	7	-4	21*
CCNc1nc(NCC)nc(N(C#N)C(C)C)n1	0	6	5	6	4	3
CCOc1cc(CNCCSc2nnnn2C)cc(Br)c1OCc1ccc(F)cc1	22	25	28*	-21	-1	-14
O=C(CCCCC(=O)NCc1cccs1)NCc1cccs1	0	2	9	3	-2	-6
C[C@H](CO)N1C[C@H](C)[C@@H](CN(C)C(=O)c2cnccn2)Oc2cc(C#CCC3CCCC3)ccc2S1(=O)=O	2	2	10	-2	2	-7
NC(=O)COC(=O)c1ccc(S(=O)(=O)NCc2ccco2)cc1	1	10	-11	8	-1	20*
CC1=CNC(=O)CC(C)(C)C1	2	-1	-9	-5	0	18
CCOC(=O)c1cn(Cc2ccccc2)c2cc(C)nn2c1=O	0	7	-11	0	1	-2
O=S(=O)(NCCCN1CCOCC1)c1ccc2c(c1)OCCO2	0	-4	3	22*	2	-1
COc1cc(Cl)cc2c1Sc1ccccc1/C2=C/CCN(C)C	2	36*	19	-29	-12	-14
COc1ccc(OCc2nn3c(-c4ccco4)nnc3s2)cc1	4	-2	-10	-6	3	-1
CC(=O)/C(C(=N)N1CCN(Cc2ccccc2)CC1)=C(\C)O	0	-6	0	0	-2	6
COc1cccc(CN2CCC2(C)C(=O)Nc2cccc3cccnc23)c1OC (stereo unspecified)	2	8	-2	-7	-4	-4
CN1CCCC(CN2c3ccccc3Sc3ccccc32)C1 (stereo unspecified)	10	99*	86*	-19	1	-18
COc1ccc(C2C=CC(=O)CC2)c(OC)c1 (stereo unspecified)	0	-6	-14	2	1	10
Cc1ccc(C2=N/C(=C/N3CCOCC3)C(=O)O2)cc1	0	-4	-5	38*	0	3
O=C(NC1CCCC1)C1c2ccccc2OCC(=O)N1Cc1ccc2c(c1)OCO2 (stereo unspecified)	1	0	4	-1	-6	7
Cn1c(N)c(-c2ccccc2)c2ccc([N+](=O)[O-])cc2c1=O	56*	16	17	-9	23	-20
Cc1ccc(NS(=O)(=O)c2cc([N+](=O)[O-])ccc2NNC(=S)Nc2cc(C)ccc2C)c(C)c1	4	37*	13	-19	0	-11
CN(C(=O)Cn1nc(C(=O)O)c2ccccc2c1=O)C1(C#N)CCCCC1	1	3	-26	5	0	23*
CCOC(=O)/C=c1\s/c(=C(\C#N)C(=O)NC)n(-c2ccccc2)c1=O	1	-12	2	23*	-2	18
CCNC(=O)C1(C)CCCCN1Cc1ccc(C#N)cc1 (stereo unspecified)	0	3	-8	-5	0	5
c1ccc2c(c1)ccc1ncccc12	2	5	5	0	-3	21*
S=c1[nH]nc(-c2ccncc2)n1/N=C/C(Cl)=C\c1ccccc1	5	-12	-16	1	38*	26*
SMILES	M4 ag	M5 antag	CHRM4 antagonist	M5 PAM	CHRM5 agonist	M4 PAM
C[C@@H]1CCCCO[C@H](CN(C)S(=O)(=O)c2cn(C)cn2)[C@@H](C)CN([C@H](C)CO)C(=O)c2cc(NC(=O)c3ccncc3)ccc2O1	0	-16	-32	6	1	18*
COC(=O)c1cc2c(ccn2-c2ccc(F)cc2)n1Cc1cccc(OC)c1	1	-3	0	3	-1	2
Cc1cccc(C)c1NC(=O)CNC(=O)c1cccc(S(=O)(=O)NCc2cccs2)c1	2	6	2	5	0	1
Cc1cc(C)c(OCC(=O)Nc2cccc(NC(=O)c3ccco3)c2)c(Br)c1	15	18	13	-19	-1	-9
O=C(OCc1ccccc1)N(CCCCN(CCCNCc1ccccc1)C(=O)OCc1ccccc1)CCCNCc1ccccc1	26	21	65*	-14	-10	-11
Oc1ccc(Br)cc1-c1ccnn1-c1ccccc1	0	1	-13	7	-8	-6
Cc1c(C(=O)OC(C)C(C)C[N+](C)(C)C)oc2ccccc12 (stereo unspecified)	0	12	77*	-18	-7	-22
O=C(O)C1CCN(C(=O)c2ccccc2C(=O)N2CCC(C(=O)O)CC2)CC1	0	0	3	-1	0	7
COc1ccc(-n2c(C)c(C)c3c(NCCN(C)C)ncnc32)cc1	2	14	-5	29*	5	0
CC(=O)CC(=O)Nc1ccn(-c2ccccc2)n1	1	6	-1	20*	-1	0
O=C(COc1ccc(Br)cc1)Nc1ccccc1C(=O)NC1CC1	0	5	-5	5	-1	4
COc1ccc(OC)c(NC(=O)NNC(=O)COc2ccc(-c3ccccc3)cc2)c1	1	-19	2	9	-1	-2
OC[C@@H]1CN(Cc2cccnc2)C[C@H](n2cnc3c(N4CCCC4)ncnc32)O1	1	5	-6	-2	-1	13
COc1ccc(Cn2ccnc2)cc1Br	1	8	29*	6	-4	1
CN(C)CCCN1C(=O)c2cccc3c(Br)ccc(c23)C1=O	1	9	4	5	2	-11
CCN(C(=O)c1ccc(=O)[nH]c1)c1c(N)n(Cc2ccccc2)c(=O)[nH]c1=O	1	15	5	0	0	22*
Nc1nc(-c2ccc3c(c2)CCCC3)cs1	-2	10	-15	20*	-2	12
CCCCn1c(N)c(N(CCOC)C(=O)c2cc3c(s2)CCCCC3)c(=O)[nH]c1=O	1	10	-8	-6	-2	24*
CCC1([N+](=O)[O-])COC(c2ccc(Cl)cc2)OC1 (stereo unspecified)	2	2	-10	9	-2	27*
O=C(c1cc(COc2ccc3c(c2)CCCC3)on1)N1CCCC1	1	-5	3	10	-3	0
Cn1c(=O)c2nc(NCc3ccccc3)cnc2n(C)c1=O	1	-1	-1	2	4	1

Source: PubChem BioAssay
